Each structure is given as a SMILES string. Activity calls are given as the source filed them. The calls are words filed in the database; no cut-off is given here.

In series [1] the target is Insulin receptor (Homo sapiens) (UniProt P06213). Kind of series: Inhibition of recombinant human activated IR (1005 to 1310 residues) at 10 uM using KKKSPGEYVNIEFG as substrate measured after 40 mins in presence of [gamma33P]ATP by scintillation counting method.
The species entered for series [2] is Mus musculus. The series can be described thus: Inhibition of recombinant full-length mouse PI3K p110alpha/p85alpha E545K mutant at 10 uM using phosphatidylinositol-4, 5-bisphosphate as substrate measured after 40 mins by HTRF assay.
Series [3] concerns the target Mitogen-activated protein kinase 1 (Homo sapiens) (UniProt P28482). The series can be described thus: Inhibition of recombinant full-length human MAPK1 at 10 uM using myelin basic protein as substrate measured after 40 mins in presence of [gamma33P]ATP by scintillation counting method.
The subject of series [4] is Serine/threonine-protein kinase B-raf (Homo sapiens), P15056 [V600E]. The series can be described thus: Inhibition of recombinant human BRAF V599E mutant (416 to end residues) at 10 uM using myelin basic protein as substrate measured after 40 mins in presence of [gamma33P]ATP by scintillation counting method.
The target of series [5] is Ribosomal protein S6 kinase alpha-1 (Homo sapiens) (UniProt Q15418). The series can be described thus: Inhibition of recombinant full-length human Rsk1 at 10 uM using KKKNRTLSVA as substrate measured after 40 mins in presence of [gamma33P]ATP by scintillation counting method.
The subject of series [6] is CDK18/Cyclin Y (Homo sapiens), Q07002+Q8ND76 [T166M]. The series can be described thus: Inhibition of recombinant full length human cyclinY/CDK18 T166M mutant at 10 uM using YRRAAVPPSPSLS as substrate measured after 40 mins in presence of [gamma33P]ATP by scintillation counting method. Format: protein-complex assay.
The species entered for series [7] is Homo sapiens. The series can be described thus: Inhibition of recombinant full-length human PI3K p120gamma R459Q mutant at 10 uM using phosphatidylinositol-4, 5-bisphosphate as substrate measured after 40 mins by fluorescence assay.
Series [8] concerns the target Tyrosine-protein kinase JAK2 (Homo sapiens) (UniProt O60674). Kind of series: Inhibition of recombinant human JAK2 (808 to end residues) at 10 uM using KTFCGTPEYLAPEVRREPRILSEEEQEMFRDFDYIADWC as substrate measured after 40 mins in presence of [gamma33P]ATP by scintillation counting method.
The species entered for series [9] is Homo sapiens. The series can be described thus: Inhibition of human Ros V2262A mutant (1883 to end residues) using KKKSPGEYVNIEFG as substrate measured after 40 mins in presence of [gamma33P]ATP by scintillation counting method. In short, it runs like this: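 Kinase panel of 422 kinases screened by Eurofins KinaseProfiler at a single test-compound concentration of 10 µM.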

Series [10] addresses Serine/threonine-protein kinase VRK1 (Homo sapiens) (UniProt Q99986). The series can be described thus: Inhibition of human VRK1 at 10 uM by radiometric method.
The target of series [11] is [Pyruvate dehydrogenase (acetyl-transferring)] kinase isozyme 4, mitochondrial (Homo sapiens) (UniProt Q16654). The series can be described thus: Inhibition of recombinant full-length human PDHK4 at 10 uM using KKKYHGHSMSDPGVSYRT as substrate measured after 40 mins in presence of [gamma33P]ATP by scintillation counting method.
Sequence of [Pyruvate dehydrogenase (acetyl-transferring)] kinase isozyme 4, mitochondrial (Homo sapiens) (Q16654 whole entry, looked up): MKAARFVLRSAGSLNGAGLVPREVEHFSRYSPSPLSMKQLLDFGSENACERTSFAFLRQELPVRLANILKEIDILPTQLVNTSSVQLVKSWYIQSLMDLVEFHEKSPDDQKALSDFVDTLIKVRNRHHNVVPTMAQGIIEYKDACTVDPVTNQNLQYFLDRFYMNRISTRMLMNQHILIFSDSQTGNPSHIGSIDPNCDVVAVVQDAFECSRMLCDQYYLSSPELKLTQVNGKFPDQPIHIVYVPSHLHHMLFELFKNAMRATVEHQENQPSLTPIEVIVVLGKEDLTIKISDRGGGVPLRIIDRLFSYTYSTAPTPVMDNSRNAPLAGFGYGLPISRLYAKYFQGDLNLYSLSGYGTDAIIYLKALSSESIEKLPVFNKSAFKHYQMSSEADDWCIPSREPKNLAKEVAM
Series [12] concerns Hepatocyte growth factor receptor (Homo sapiens), P08581 [D1228N]. Kind of series: Inhibition of recombinant human MET A1209G/V1290L/D1246N mutant (974 to end residues) at 10 uM using KKKGQEEEYVFIE as substrate measured after 40 mins in presence of [gamma33P]ATP by scintillation counting method.
Series [13] addresses Tyrosine-protein kinase HCK (Homo sapiens) (UniProt P08631). Kind of series: Inhibition of recombinant human HCK (230 to 497 residues) at 10 uM using Cdc2 peptide as substrate measured after 40 mins in presence of [gamma33P]ATP by scintillation counting method.
Series [14] is filed under the species Mus musculus. The series can be described thus: Inhibition of recombinant mouse ABL L782P/G784R/W785L/L786V mutant (27 to end residues) at 10 uM using EAIYAAPFAKKK as substrate measured after 40 mins in presence of [gamma33P]ATP by scintillation counting method.
Series [15] deals with Nucleosome-remodeling factor subunit BPTF (Homo sapiens, UniProt Q12830). The series can be described thus: Binding affinity to human partial length FALZ (S2791 to H2911 residues) expressed in bacterial expression system at 1 uM by BROMOscan assay. In short, it runs like this:
(§1)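 BROMOscan bromodomain cross-screen run by an outside service, compound at 1 µM against 32 recombinant bromodomains. Binding given as percent of control.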

The target of series [16] is Serine/threonine-protein kinase 32B (Homo sapiens) (UniProt Q9NY57). Kind of series: Inhibition of recombinant full-length human STK32B at 10 uM using casein as substrate measured after 120 mins in presence of [gamma33P]ATP by scintillation counting method.
Sequence of Serine/threonine-protein kinase 32B (Homo sapiens) (Q9NY57 whole entry, the tested form may be a part): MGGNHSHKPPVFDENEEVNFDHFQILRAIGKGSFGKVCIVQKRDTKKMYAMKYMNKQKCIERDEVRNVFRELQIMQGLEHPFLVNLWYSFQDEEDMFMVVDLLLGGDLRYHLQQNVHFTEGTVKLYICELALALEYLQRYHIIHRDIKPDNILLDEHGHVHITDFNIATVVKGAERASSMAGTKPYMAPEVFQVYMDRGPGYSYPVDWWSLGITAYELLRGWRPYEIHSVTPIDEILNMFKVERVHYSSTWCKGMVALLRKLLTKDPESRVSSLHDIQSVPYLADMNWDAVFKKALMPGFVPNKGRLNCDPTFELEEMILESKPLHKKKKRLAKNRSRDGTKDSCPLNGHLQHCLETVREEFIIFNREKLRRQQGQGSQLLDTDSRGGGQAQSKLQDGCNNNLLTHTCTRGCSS
Series [17] addresses Histone acetyltransferase p300 (Homo sapiens) (UniProt Q09472). Kind of series: Binding affinity to human partial length EP300 (A1040 to G1161 residues) expressed in bacterial expression system at 1 uM by BROMOscan assay. Put shortly: as §1
In series [18] the target is Transient receptor potential cation channel subfamily M member 7 (Homo sapiens) (UniProt Q96QT4). Kind of series: Inhibition of recombinant human CHAK1 (1180 to end residues) at 10 uM using myelin basic protein as substrate measured after 40 mins in presence of [gamma33P]ATP by scintillation counting method.
Series [19] has as its target MAPK/MAK/MRK overlapping kinase (Homo sapiens) (UniProt Q9UQ07). Kind of series: Inhibition of recombinant human MOK (1 to 343 residues) at 10 uM using RSRSRSRSRSRSRSR as substrate measured after 40 mins in presence of [gamma33P]ATP by scintillation counting method.
Series [20] concerns the target Mitogen-activated protein kinase kinase kinase 9 (Homo sapiens) (UniProt P80192). The series can be described thus: Inhibition of recombinant human MLK1 (134 to 414 residues) at 10 uM using casein as substrate measured after 40 mins in presence of [gamma33P]ATP by scintillation counting method.
Series [21] addresses CDK12/Cyclin K (Homo sapiens) (UniProt O75909+Q9NYV4). The series can be described thus: Inhibition of recombinant full length human CDK12/cyclinK at 10 uM using RSRSRSRSRSRSRSR as substrate measured after 120 mins in presence of [gamma33P]ATP by scintillation counting method. Format: protein-complex assay.
The subject of series [22] is Tyrosine-protein kinase ABL1 (Homo sapiens), P00519 [Y253F]. Kind of series: Inhibition of recombinant human ABL Y253F mutant (27 to end residues) at 10 uM using EAIYAAPFAKKK as substrate measured after 40 mins in presence of [gamma33P]ATP by scintillation counting method.
Series [23] in a line: AUC (0 to t) in Sprague-Dawley rat at 10 mg/kg, po administered via gavage by LC-MS/MS analysis. Format: ADME, organism-based. The following applies: in vivo. In short, it runs like this: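 Serial jugular blood samples taken at designated times and spun to plasma at 4 ℃. Plasma mixed with acetonitrile holding internal standard, then LC-MS/MS. Parameters from noncompartmental fitting.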

Series [24] relates to Tyrosine-protein kinase receptor UFO (Homo sapiens), P30530 [Q764R]. Kind of series: Inhibition of recombinant human AXL Q764R mutant (473 to end residues) at 10 uM using KKSRGDYMTMQIG as substrate measured after 40 mins in presence of [gamma33P]ATP by scintillation counting method.
Sequence of Tyrosine-protein kinase receptor UFO (Homo sapiens), P30530 [Q764R] (P30530 whole entry Q764R): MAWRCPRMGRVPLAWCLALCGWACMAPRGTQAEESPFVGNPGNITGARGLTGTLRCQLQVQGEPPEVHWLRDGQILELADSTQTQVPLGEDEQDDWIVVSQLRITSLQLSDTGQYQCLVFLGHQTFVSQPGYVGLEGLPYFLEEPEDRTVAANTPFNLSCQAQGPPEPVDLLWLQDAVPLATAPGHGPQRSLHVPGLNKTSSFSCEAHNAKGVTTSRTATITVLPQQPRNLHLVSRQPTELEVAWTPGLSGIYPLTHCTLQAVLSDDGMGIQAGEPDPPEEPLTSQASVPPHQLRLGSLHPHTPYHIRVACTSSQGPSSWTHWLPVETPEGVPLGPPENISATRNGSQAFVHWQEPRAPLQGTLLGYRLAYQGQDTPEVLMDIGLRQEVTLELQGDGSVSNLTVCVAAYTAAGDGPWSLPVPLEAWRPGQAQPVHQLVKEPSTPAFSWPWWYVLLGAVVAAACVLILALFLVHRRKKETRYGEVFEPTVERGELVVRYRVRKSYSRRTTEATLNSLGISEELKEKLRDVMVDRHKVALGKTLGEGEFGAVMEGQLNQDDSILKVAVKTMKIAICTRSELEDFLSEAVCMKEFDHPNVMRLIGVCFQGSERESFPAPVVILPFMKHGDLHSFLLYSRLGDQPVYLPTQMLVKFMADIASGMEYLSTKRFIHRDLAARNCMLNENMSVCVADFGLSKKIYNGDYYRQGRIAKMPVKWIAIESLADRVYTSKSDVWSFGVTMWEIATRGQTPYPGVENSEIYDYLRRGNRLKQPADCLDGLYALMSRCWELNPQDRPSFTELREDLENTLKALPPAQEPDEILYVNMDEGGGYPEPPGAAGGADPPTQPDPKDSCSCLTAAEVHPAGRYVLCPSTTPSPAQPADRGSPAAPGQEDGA

Sequence of Serine/threonine-protein kinase VRK1 (Homo sapiens) (Q99986 whole entry): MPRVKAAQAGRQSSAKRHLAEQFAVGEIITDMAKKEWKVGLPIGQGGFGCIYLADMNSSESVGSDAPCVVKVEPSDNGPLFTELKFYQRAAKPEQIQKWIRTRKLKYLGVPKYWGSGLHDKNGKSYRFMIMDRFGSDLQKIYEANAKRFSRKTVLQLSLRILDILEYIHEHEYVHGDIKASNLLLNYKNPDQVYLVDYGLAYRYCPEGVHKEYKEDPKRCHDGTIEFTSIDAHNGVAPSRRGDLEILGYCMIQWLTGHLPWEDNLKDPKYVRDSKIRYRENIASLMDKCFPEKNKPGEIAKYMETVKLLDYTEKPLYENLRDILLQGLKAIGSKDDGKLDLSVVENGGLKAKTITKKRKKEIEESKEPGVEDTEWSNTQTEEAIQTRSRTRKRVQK
Sequence of Tyrosine-protein kinase HCK (Homo sapiens) (P08631 2-526 limits assumed): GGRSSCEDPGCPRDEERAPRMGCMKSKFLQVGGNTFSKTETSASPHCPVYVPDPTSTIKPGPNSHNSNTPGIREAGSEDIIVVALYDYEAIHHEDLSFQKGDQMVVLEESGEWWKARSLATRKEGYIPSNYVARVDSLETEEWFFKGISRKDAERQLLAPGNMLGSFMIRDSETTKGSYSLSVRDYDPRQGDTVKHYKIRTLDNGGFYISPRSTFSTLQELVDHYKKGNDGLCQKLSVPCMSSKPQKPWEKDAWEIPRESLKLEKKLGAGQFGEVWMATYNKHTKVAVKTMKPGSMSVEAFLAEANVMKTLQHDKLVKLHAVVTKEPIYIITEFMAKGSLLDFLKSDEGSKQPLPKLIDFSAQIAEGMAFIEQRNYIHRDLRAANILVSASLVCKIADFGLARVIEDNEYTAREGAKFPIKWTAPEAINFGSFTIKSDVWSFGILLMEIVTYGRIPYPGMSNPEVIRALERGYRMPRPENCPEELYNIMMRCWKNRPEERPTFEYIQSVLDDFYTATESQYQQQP
Sequence of Insulin receptor (Homo sapiens) (P06213 28-758 limits assumed): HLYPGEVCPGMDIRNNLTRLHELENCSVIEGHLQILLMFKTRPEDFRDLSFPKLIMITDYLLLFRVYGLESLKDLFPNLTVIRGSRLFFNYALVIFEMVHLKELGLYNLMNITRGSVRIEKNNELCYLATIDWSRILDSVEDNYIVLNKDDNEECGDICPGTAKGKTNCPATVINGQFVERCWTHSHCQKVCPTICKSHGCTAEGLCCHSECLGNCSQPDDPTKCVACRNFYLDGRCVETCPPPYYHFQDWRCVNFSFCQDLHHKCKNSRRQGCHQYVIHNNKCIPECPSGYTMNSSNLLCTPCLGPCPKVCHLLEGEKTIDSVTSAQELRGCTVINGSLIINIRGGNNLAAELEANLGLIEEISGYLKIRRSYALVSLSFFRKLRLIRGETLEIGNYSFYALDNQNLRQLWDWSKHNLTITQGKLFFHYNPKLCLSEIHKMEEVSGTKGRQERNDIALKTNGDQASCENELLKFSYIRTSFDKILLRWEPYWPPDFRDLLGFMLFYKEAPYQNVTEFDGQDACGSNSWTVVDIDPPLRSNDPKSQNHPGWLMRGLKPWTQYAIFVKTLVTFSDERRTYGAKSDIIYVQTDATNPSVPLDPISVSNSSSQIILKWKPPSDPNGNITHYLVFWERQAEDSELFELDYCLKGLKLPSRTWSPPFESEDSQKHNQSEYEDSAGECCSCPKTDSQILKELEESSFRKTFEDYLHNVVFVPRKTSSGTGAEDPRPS
Sequence of Insulin receptor (Homo sapiens) (P06213 763-1382 limits assumed): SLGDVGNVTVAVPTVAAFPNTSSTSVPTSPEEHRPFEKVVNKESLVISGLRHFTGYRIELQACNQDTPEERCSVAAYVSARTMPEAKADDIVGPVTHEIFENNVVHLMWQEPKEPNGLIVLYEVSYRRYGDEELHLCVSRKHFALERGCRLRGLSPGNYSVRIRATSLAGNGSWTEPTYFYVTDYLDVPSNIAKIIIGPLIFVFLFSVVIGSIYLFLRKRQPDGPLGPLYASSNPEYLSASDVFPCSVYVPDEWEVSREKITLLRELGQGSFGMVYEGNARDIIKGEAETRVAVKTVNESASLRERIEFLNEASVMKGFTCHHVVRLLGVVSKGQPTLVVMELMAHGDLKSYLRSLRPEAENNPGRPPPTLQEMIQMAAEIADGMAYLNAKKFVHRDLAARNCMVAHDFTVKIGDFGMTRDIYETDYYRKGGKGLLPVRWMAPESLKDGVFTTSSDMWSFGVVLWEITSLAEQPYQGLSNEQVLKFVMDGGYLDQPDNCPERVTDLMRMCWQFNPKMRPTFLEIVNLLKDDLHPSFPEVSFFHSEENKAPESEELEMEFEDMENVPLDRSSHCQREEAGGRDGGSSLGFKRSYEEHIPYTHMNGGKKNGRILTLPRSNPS
Sequence of Serine/threonine-protein kinase B-raf (Homo sapiens), P15056 [V600E] (P15056 whole entry V600E): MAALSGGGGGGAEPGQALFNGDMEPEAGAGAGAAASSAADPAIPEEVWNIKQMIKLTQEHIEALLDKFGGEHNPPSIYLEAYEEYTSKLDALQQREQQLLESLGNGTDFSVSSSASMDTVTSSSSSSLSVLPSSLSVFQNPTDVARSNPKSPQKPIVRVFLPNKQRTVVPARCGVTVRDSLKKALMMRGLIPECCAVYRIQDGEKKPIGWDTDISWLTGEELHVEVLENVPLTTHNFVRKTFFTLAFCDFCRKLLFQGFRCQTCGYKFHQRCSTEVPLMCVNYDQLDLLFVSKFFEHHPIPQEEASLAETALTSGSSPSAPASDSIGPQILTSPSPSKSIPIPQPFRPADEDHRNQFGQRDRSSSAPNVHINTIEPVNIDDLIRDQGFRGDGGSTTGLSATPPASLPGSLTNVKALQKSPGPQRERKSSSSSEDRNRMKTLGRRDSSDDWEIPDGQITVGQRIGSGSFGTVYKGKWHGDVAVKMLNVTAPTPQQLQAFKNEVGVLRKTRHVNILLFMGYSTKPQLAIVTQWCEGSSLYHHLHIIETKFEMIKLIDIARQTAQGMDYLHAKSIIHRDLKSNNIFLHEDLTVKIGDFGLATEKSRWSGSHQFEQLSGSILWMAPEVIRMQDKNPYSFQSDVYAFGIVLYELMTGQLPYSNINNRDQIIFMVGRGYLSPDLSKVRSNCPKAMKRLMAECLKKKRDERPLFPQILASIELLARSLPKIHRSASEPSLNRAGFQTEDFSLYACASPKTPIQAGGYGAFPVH

Turning to `CN1C[C@H](Nc2nc3cc[nH]c3c(=O)n2C)C[C@H](c2ccc3c(c2)OCCO3)C1`, the inhibition result in [1], in [2], in series [3], in series [4], in series [5] and in series [6] was “inactive” each time. Moreover, the inhibition entry in [7], in series [8], in [9], in [10], in [11] and in series [12] was “inactive” in each case. Besides, the inhibition result in series [13], in series [14], in [16], in series [18], in [19] and in series [20] was “inactive” throughout. Also, the inhibition entry in series [21], in series [22] and in series [24] was “inactive” in each case. The outcome in series [15] was Active. Besides, in series [17], the outcome was inactive. For the same compound, the AUC(0-t) in [23] was determined as 2480 ng·h/mL.

For the origin of these results see ChEMBL document CHEMBL4350961, “Discovery of Pyrrolo[3,2- d]pyrimidin-4-one Derivatives as a New Class of Potent and Cell-Active Inhibitors of P300/CBP-Associated Factor Bromodomain” (J Med Chem, 2019).
